Rows were chosen to be rich in hits. Some 4.6% of all compounds tested hit in one or more screens of this group.
Wee1 degr inh = human Wee1 degradation inhibition, primary screen | P30291 | HeLa Luc-Wee1K328M stability, luciferase luminescence; 100% = proteasome inhibitor MG132 effect | reporter increase, % at 5 µM | hit rate 1.2% among 220,000 | AID 1321;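 active = activation above the mean of all tested compounds plus 3 SD, set per screening run, cut at about 8.8% in these data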;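 note: cells exposed to compound for 20 h before luminescence read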
Target sequence (P30291 whole entry K328M): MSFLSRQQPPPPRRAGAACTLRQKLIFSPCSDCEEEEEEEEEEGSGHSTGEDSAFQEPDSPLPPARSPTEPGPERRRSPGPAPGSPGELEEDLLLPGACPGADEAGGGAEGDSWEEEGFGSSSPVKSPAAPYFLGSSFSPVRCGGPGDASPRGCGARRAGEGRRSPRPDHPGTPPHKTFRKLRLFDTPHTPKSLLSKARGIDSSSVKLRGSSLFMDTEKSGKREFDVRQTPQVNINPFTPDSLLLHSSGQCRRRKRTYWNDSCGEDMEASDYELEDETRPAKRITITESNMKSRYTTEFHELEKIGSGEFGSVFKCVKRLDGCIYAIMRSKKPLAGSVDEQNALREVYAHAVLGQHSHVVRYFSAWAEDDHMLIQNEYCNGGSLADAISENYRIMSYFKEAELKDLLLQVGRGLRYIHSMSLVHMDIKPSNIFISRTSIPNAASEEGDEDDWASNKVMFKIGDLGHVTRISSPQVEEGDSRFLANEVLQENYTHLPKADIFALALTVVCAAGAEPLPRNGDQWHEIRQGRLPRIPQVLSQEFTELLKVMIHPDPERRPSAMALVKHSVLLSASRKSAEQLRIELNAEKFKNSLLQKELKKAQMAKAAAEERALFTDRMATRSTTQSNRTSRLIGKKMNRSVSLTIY
Mdm2 ligase inh = inhibitors of human Mdm2 E3 ubiquitin ligase. Q00987. cell-based MDM2 ubiquitination luciferase reporter, 2 h; 0 = plate control, 100 = twice control, blank-subtracted. signal enhancement, % at 5 µM. hit rate 0.11% among 210,000. AID 1230;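 active = signal enhancement of 30% or more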;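 note: luminescence tracks abundance of the self-degrading MDM2-luciferase fusion protein; higher signal means inhibition of MDM2 E3 ligase activity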
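Test system: stable mammalian line carrying autodegrading MDM2–luciferase fusion reporter; quantity: 2000 cells in each well; times: 4 h cell settling then 2 h compound exposure, 37 °C; detection: luminescence with SteadyLite reagent, 15 min at room temperature; evaluation: percent signal gain over controls, blank-subtracted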
APP 5'UTR act = APP 5'UTR luciferase reporter activation; SH-SY5Y APP 5'UTR luciferase reporter, luminescence; zero percent = DMSO vehicle wells; activation, % at 2 µM; hit rate 1% among 190,000; AID 1276;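 active = activation above a set limit, based on mean plus 3 SD of controls, cut at about 140% in these data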
NF-kB neuron act = compounds increasing NF-kB expression in human neuronal cells; NF-kB reporter expression; stronger effect = higher value; fold change at 12.5 µM; hit rate 1.6% among 190,000; AID 1239; in the data active = fold change above about 3.3
STAT1 act = STAT1 signaling activation; NIH 3T3 STAT1-luciferase reporter, IFN-gamma, luminescence; 100% = IFN-gamma alone, no compound; activation (% of control), % at 5.5 µM; hit rate 2.6% among 200,000; AID 932;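 active = activation above the screen-wide mean activation plus 3 SD, cut at about 130% in these data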
p97 ATPase inh = inhibitors of human p97 ATPase. inhibition, % at 8 µM. hit rate 0.42% among 220,000. recombinant p97 ATPase, Kinase-Glo ATP luminescence, 3 h. AID 1481. P55072; in the data active = inhibition above about 15%
STAT1 act conf = STAT1 activation, confirmation assay; shares compounds with STAT1 act; activation (% of control), % at 5.7 µM; AID 1262; hit rate 97% among 1,200; NIH 3T3 STAT1-luciferase reporter, IFN-gamma potentiation, luminescence; 100% = IFN-gamma EC80 alone, no compound;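 active = activation above a set limit carried over from the earlier primary STAT1 screen, cut at about 140% in these data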
NFkB act = NF-kappaB activation in STAT1 activator counter-screen; activation (% of control), % at 5.7 µM; HEK293T NF-kB luciferase reporter, TNF-alpha stimulated, luminescence; 100% = TNF-alpha with vehicle only; shares compounds with STAT1 act; hit rate 43% among 1,200;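 active = activation above the mean of solvent-only control wells plus 3 SD, set per campaign, cut at about 130% in these data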;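 note: TNF-alpha given at a submaximal dose yielding about 80% of full reporter signal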
STAT3 act 2 = activates human STAT3, counter-screen to STAT1 activators; AID 1316; hit rate 46% among 1,200; U3A cells STAT3-luciferase reporter, IL-6, luminescence; cells lack STAT1; 100 = IL-6 alone, no compound effect; shares compounds with STAT1 act; activation (% of control), % at 5.7 µM;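 active = activation above the solvent-only control well mean plus 3 SD, set per plate batch, cut at about 110% in these data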;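 note: higher means more STAT3 reporter activation so hits are non-selective activators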
Hits are given with their value; - = inactive; . = no result shown.

SMILES | Wee1 degr inh | Mdm2 ligase inh | APP 5'UTR act | NF-kB neuron act | STAT1 act | p97 ATPase inh | STAT1 act conf | NFkB act | STAT3 act 2
Cc1c(-c2ccccc2)[nH]n2c(=O)c3c(nc12)CCCC3 | - | - | - | - | 155 | - | 174 | - | 117
COCC(C)Nc1ncnc2c1cnn2-c1ccc(Cl)cc1 (centres undefined) | - | - | 180 | 4.9 | 163 | - | 235 | 141 | -
Cc1nn(-c2ccccc2)c(N)c1N=Nc1ccc(Cl)cc1 | - | - | - | 4.5 | 155 | - | 183 | - | -
CN(C)C(=S)Nc1nc2ccccc2s1 | - | - | - | 9.1 | 164.8 | - | 169.8 | 137.9 | -
FC(F)(F)c1ccc(Oc2ccc3ccccc3c2Br)nc1 | - | - | - | - | - | - | . | . | .
Cc1nn(C)c(C)c1/C=C/C(=O)c1ccccc1 | - | - | - | - | - | - | . | . | .
Cc1ccccc1/C(N)=N/OC(=O)c1ccc(F)cc1 | - | - | - | . | 183 | - | 174 | 135 | -
Cc1ccc(-c2nnc(SCC(=O)NNC(=O)COc3cccc4ccccc34)n2C)cc1 | - | - | - | - | - | - | . | . | .
Cc1nn(Cc2ccccc2)c(Cl)c1C(=O)OC(C)C#N (centres undefined) | - | - | - | - | - | - | . | . | .
COc1ccccc1-c1noc(-c2ccccc2)n1 | - | - | - | 5.6 | 176 | - | 213 | 142 | 116
CC(=O)OCC(=O)Nc1ccc(N=Nc2ccccc2)cc1 | - | - | - | 4.9 | 162 | - | 190 | 135 | 114
CC(NC(=O)c1ccccc1Cl)C1COc2ccccc2O1 (centres undefined) | - | - | - | - | - | - | . | . | .
COc1ccc(C2=NOC(C(=O)Nc3ccc4c(c3)OCO4)C2)cc1OC (centres undefined) | - | - | - | - | - | - | . | . | .
O=C(Nc1ccccc1)Nc1nnc(-c2ccccc2)o1 | - | - | - | - | - | - | . | . | .
N#CC(=C1CCCC1)c1nc(-c2ccccc2)cs1 | - | - | - | 8.1 | 166 | - | 215 | 154 | 122
O=C(O)CC1(CC(=O)Nc2ccc3sccc3c2)CCCCC1 | - | - | . | . | . | - | . | . | .
O=C(NCc1ccc(F)cc1)C(Cc1ccccc1)n1cccc1 (centres undefined) | - | . | . | . | . | - | . | . | .
COC(=O)c1c(C)nc2nonc2c1N | - | - | - | - | - | - | . | . | .
Cc1nc2nc(-c3cccs3)cn2nc1C | - | - | - | - | 152.5 | - | 165.4 | 134.4 | -
O=C(Nc1ccc(N=Nc2ccccc2)cc1)c1ccccc1Cl | - | - | 158 | - | 180 | - | 204 | 153 | 120
O=S(=O)(NCc1ccccc1F)NCc1ccccc1F | - | - | - | - | - | - | . | . | .
O=C(Nc1nnc(C23CC4CC(CC(C4)C2)C3)s1)c1ccco1 | 9.4 | - | - | - | 151.7 | - | 190.3 | - | 120.2
O=C(O)c1ccc(N/N=C/C=C/c2ccccc2[N+](=O)[O-])cc1 | - | - | - | - | 163 | - | 177 | 139 | 129
Cc1ccc(-n2c(C)cc(C(=O)CN3CCOCC3)c2C)cc1 | - | - | - | - | - | - | . | . | .
CC(=O)c1cccc(NC(=O)Nc2cnn(Cc3ccc(F)cc3)c2)c1 | - | - | - | - | - | - | . | . | .
SMILES | Wee1 degr inh | Mdm2 ligase inh | APP 5'UTR act | NF-kB neuron act | STAT1 act | p97 ATPase inh | STAT1 act conf | NFkB act | STAT3 act 2
Cc1c(C(=O)N2CCc3ccccc32)oc2c1C(=O)CC(C)(C)C2 | - | - | - | - | 157.1 | - | 180.2 | 134.4 | 113.2
O=C(COC(=O)CCC(=O)c1ccc(Cl)cc1)NC1CC1 | - | - | - | - | - | - | . | . | .
COc1ccc(-c2csc(NC(=O)c3ccco3)n2)cc1 | - | - | 137.4 | 4.15 | 153.0 | - | 164.2 | - | -
O=C1OC(c2ccccc2)=C/C1=C/N1CCOCC1 | - | - | - | - | - | - | . | . | .
Cc1occc1C(=O)Nc1cc(C(C)(C)C)on1 | - | - | 148.2 | 4.51 | 151.5 | - | 191.2 | - | 122.5
O=C(/C=C/Nc1cccc(F)c1)c1ccco1 | - | - | - | 3.86 | 154.2 | - | 192.2 | - | 115.7
CCCCC(=O)Nc1cccc(C(=O)N/N=C/c2ccc(OC)cc2OC)c1 | - | - | - | - | - | - | . | . | .
Nc1c(C(=O)O)sc2nc3c(cc12)CCCC3 | - | - | . | . | . | - | . | . | .
CN1CCN(CCC(=O)Nc2cccc(Br)c2)CC1 | - | - | . | . | . | - | . | . | .
CC(C)(C)NC(=O)NC(=O)COc1ccc(Br)cc1Br | 9.8 | - | 151 | 5.1 | 196 | - | 243 | - | 114
Cc1ccc(NC(=O)/C(C#N)=C/c2cccs2)c(C)c1 | - | - | - | 3.9 | 160 | - | 171 | 144 | -
O=C(OCC(=O)N1CCc2ccccc2C1)c1cccs1 | - | - | - | - | - | - | . | . | .
Cc1nc2c(-c3ccccc3)c(C)nn2c(N)c1-c1ccccc1 | - | - | 198.8 | - | 158.9 | - | 206.2 | 141.1 | -
O=C(/C(N=Nc1cccc(C(F)(F)F)c1)=C(/O)c1cccs1)C(F)(F)F | - | - | . | . | . | - | . | . | .
O=C(COC(=O)c1ccccc1)NCCC1=CCCCC1 | - | - | - | - | - | - | . | . | .
COc1ccccc1C1CC(=O)Nc2cc3c(cc21)OCCO3 (centres undefined) | - | - | - | - | - | - | . | . | .
CC(=O)N1CCC(=NNC(=O)c2cccs2)CC1 | - | - | - | - | 160 | - | - | - | -
O=C(CCC(=O)N1CCc2ccccc21)N1CCc2ccccc21 | - | . | - | . | - | - | . | . | .
CNC(=S)N/N=C/c1c(C)nn(-c2ccccc2)c1Cl | - | - | - | - | - | - | . | . | .
CC(C)CC(NC(=O)CNC(=O)C1O[C@@H]2OC(C)(C)O[C@@H]2[C@H]2OC(C)(C)O[C@@H]12)C(=O)O (some centres undefined) | - | - | - | - | - | - | . | . | .
O=C1c2ccccc2NC(c2cnc3ccccc3n2)N1O (centres undefined) | - | - | - | 6.92 | 158.9 | - | 209.0 | - | -
Nc1ccc2nc(-c3cccnc3)[nH]c2c1 | - | - | . | - | - | - | . | . | .
CC(=O)C1=C(O)C(=O)N(c2nccs2)C1c1ccccc1F (centres undefined) | - | - | . | . | . | - | . | . | .
C/C(=N\Nc1nc2ccccc2s1)c1cccs1 | - | - | 177 | 4.2 | 164 | - | 249 | - | 160
